# Measurements as given in ChEMBL document CHEMBL1145840, “Identification of (3R)-7-hydroxy-N-((1S)-1-[[(3R,4R)-4-(3-hydroxyphenyl)- 3,4-dimethyl-1-piperidinyl]methyl]-2-methylpropyl)-1,2,3,4-tetrahydro- 3-isoquinolinecarboxamide as a novel potent and selective opioid kappa receptor antagonist” (J Med Chem, 2003).
# Values joined by “and” are separate entries in the source; they are usually repeats but may differ in a detail not shown here. Identical values can stand only once.
# Columns and labels:
# [1] = target: Kappa-type opioid receptor (Cavia porcellus) (UniProt P41144); assay: Inhibition of U69,593 antagonistic activity in [35S]GTP-gamma-S, assay against guinea pig Opioid receptor kappa 1; type: functional
# Procedure, shortened: (§1)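 Agonist-stimulated binding was run with varying drug concentrations, 3 h at 25 °C, then filtration and scintillation counting. Nonspecific binding was taken with 10 µM GTPγS. Three experiments were pooled and fit by nonlinear least squares to give Ke.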
# [2] = target: Mu-type opioid receptor (Cavia porcellus) (UniProt P97266); assay: Antagonistic activity against DAMGO and guinea pig caudate Opioid receptor mu 1 in [35S]GTP-gamma-S, assay; type: functional; procedure, shortened: as §1
# [3] = target: T1, Kappa-type opioid receptor (Homo sapiens, UniProt P41145); assay: Antagonistic activity against human cloned kOpioid receptor kappa 1 using U69,593 in [35S]GTP-gamma-S, assay; type: functional; details: read-out: pA2 (converted)
# Procedure, shortened: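 Membranes from CHO cells transfected with cloned human κ opioid receptor. Antagonism is measured as inhibition of U69,593-stimulated [35S]GTPγS binding and expressed as a Ke value.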
# [4] = target: T2, Delta-type opioid receptor (Homo sapiens, UniProt P41143); assay: (§2) Antagonistic activity against human cloned Opioid receptor delta 1 using DPDPE in [35S]GTP-gamma-S, assay; type: functional; details: read-out: pA2 (converted)
# [5] = target: Delta-type opioid receptor (Rattus norvegicus, UniProt P33533); assay: Inhibition of [3H]-DADLE binding to Opioid receptor delta 1 of rat brain tissue
# Procedure, shortened: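 Rat brain membranes prepared daily, labelled with 2 nM [3H]DADLE. Incubation 2 h at 25 °C in 50 mM Tris-HCl pH 7.4 with 100 mM choline chloride, 3 mM MnCl2, 100 nM DAMGO to block mu sites, and protease inhibitors. Nonspecific binding was taken with 20 µM levallorphan. Radioligand was displaced by 8-10 drug concentrations. Ki came from IC50 via Cheng–Prusoff, from two pooled experiments.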
# Mu-type opioid receptor [6] = target: Mu-type opioid receptor (Rattus norvegicus, UniProt P33535); assay: Inhibition of [3H]DAMGO binding to Opioid receptor mu 1 of rat brain tissue
# Procedure, shortened: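 Rat brain membranes prepared daily, labelled with [3H]DAMGO. Incubation 2 h at 25 °C in 50 mM Tris-HCl pH 7.4 with protease inhibitor cocktail. Nonspecific binding was taken with 20 µM levallorphan. Radioligand was displaced by 8-10 drug concentrations. IC50 was converted to Ki by IC50/(1+[L]/Kd), from two pooled experiments.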
# [7] = target: Kappa-type opioid receptor (Cavia porcellus, UniProt P41144); assay: Inhibition of [3H]U-69593 binding to Opioid receptor kappa 1 of guinea pig brain
# Procedure, shortened: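 Guinea pig brain membranes prepared daily, labelled with 2 nM [3H]U69,593. Incubation 2 h at 25 °C in 50 mM Tris-HCl pH 7.4 with 1 µg/mL captopril and protease inhibitors. Nonspecific binding was taken with 1 µM U69,593. Radioligand was displaced by 8-10 drug concentrations. Ki came from IC50 via IC50/(1+[L]/Kd), from two pooled experiments.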
# Mu-type opioid receptor [8] = target: T3, Mu-type opioid receptor (Homo sapiens, UniProt P35372); assay: Antagonistic activity against human cloned Opioid receptor mu 1 using DPDPE in [35S]GTP-gamma-S, assay; type: functional; details: read-out: pA2 (converted)
# [9] = target: Opioid receptors; delta & kappa (Homo sapiens) (UniProt P41145+P41143); assay: Selectivity ratio of delta and kappa opioid receptor; type: protein assay
# [10] = target: Opioid receptors; mu & kappa (Homo sapiens) (UniProt P41145+P35372); assay: Selectivity ratio of mu and kappa opioid receptor; type: protein assay
# [11] = target: T1, Kappa-type opioid receptor; assay: Binding affinity towards human cloned Opioid receptor kappa 1 using [3H]U-69593
# [12] = target: T2, Delta-type opioid receptor; assay: as §2; type: functional
# [13] = target: T2, Delta-type opioid receptor; assay: Binding affinity towards human cloned Opioid receptor delta 1 using [3H]Cl-DPDPE
# [14] = target: T1, Kappa-type opioid receptor; assay: Antagonistic activity against human cloned Opioid receptor kappa 1 using U69,593 in [35S]GTP-gamma-S, assay; type: functional
# Mu-type opioid receptor [15] = target: T3, Mu-type opioid receptor; assay: Antagonistic activity against human cloned Opioid receptor mu 1 using DAMGO in [35S]GTP-gamma-S, assay; type: functional
# Mu-type opioid receptor [16] = target: T3, Mu-type opioid receptor; assay: Binding affinity towards human cloned Opioid receptor mu 1 using [3H]DAMGO
# Mu-type opioid receptor [17] = target: T3, Mu-type opioid receptor
# Sequence of Delta-type opioid receptor (Rattus norvegicus, UniProt P33533) (P33533 whole entry): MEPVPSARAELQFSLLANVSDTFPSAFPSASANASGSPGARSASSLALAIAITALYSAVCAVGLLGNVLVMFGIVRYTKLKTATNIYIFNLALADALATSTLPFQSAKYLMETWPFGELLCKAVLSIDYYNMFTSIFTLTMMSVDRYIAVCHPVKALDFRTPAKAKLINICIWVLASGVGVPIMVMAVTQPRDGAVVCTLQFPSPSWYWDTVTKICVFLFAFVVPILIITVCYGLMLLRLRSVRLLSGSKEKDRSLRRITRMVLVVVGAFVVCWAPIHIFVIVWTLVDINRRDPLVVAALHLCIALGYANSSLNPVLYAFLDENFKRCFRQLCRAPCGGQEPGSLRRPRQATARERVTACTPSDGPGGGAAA
# Sequence of Mu-type opioid receptor (Rattus norvegicus, UniProt P33535) (P33535 whole entry): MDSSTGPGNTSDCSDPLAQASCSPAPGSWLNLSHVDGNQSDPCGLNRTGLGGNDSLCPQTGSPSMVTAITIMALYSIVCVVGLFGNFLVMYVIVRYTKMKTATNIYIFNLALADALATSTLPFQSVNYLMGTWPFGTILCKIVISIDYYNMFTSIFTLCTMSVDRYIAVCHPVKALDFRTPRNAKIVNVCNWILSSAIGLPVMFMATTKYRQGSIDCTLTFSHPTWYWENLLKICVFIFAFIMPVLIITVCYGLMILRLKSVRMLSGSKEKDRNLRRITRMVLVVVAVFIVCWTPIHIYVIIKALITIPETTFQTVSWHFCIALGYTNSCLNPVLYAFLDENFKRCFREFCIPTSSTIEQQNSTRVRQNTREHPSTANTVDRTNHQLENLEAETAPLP
# T3 sequence (P35372 whole entry): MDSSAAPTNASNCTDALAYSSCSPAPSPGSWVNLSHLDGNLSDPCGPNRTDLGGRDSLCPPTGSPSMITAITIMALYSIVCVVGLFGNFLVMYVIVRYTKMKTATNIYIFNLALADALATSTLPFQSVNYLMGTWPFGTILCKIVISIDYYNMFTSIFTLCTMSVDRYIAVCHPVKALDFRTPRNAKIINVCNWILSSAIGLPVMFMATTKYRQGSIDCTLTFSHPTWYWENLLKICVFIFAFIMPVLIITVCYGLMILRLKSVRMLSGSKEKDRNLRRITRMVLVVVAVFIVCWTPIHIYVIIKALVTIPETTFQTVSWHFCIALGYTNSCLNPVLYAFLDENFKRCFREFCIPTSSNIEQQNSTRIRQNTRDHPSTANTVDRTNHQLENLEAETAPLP
# Sequence of Mu-type opioid receptor (Cavia porcellus) (P97266 whole entry): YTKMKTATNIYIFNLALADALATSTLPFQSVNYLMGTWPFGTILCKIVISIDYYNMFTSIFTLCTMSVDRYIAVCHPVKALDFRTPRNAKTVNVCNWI
# T1 sequence (P41145 whole entry): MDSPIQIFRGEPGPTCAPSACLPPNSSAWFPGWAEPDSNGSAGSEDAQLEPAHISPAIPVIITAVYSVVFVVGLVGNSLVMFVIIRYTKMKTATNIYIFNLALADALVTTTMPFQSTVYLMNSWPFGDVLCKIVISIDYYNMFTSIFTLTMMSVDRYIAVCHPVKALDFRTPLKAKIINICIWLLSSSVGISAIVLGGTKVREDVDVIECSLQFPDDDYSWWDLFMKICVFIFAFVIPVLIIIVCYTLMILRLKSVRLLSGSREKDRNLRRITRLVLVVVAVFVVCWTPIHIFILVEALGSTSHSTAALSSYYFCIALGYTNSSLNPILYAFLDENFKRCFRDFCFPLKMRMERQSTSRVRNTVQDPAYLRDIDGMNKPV
# T2 sequence (P41143 whole entry): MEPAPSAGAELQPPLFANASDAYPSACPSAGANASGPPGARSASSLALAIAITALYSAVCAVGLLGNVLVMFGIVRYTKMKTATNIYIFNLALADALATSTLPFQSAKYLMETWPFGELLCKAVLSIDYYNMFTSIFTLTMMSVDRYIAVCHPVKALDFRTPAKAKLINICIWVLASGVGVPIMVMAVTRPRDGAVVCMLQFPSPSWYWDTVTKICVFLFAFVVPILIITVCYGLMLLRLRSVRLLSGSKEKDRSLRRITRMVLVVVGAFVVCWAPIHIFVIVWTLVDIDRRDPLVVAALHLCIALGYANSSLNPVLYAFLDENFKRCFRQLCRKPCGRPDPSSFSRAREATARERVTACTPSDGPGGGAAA
# Sequence of Opioid receptors; delta & kappa (Homo sapiens) (P41143 whole entry, looked up): as the sequence (P41143 whole entry) above
# Sequence of Opioid receptors; delta & kappa (Homo sapiens) (P41145 whole entry, looked up): as the sequence (P41145 whole entry) above
# Sequence of Kappa-type opioid receptor (Cavia porcellus, UniProt P41144) (P41144 whole entry): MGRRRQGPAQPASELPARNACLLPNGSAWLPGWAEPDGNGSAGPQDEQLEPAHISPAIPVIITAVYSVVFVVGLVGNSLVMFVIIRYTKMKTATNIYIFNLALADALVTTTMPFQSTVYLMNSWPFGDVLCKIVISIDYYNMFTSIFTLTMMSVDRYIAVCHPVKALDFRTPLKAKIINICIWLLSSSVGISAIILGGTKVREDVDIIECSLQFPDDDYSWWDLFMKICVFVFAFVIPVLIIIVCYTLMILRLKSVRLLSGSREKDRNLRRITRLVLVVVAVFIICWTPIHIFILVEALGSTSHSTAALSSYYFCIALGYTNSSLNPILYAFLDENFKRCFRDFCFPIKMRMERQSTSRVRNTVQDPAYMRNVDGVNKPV
# Sequence of Kappa-type opioid receptor (Cavia porcellus) (P41144 whole entry): as above
# Sequence of Opioid receptors; mu & kappa (Homo sapiens) (P35372 whole entry, looked up): as the sequence (P35372 whole entry) above
# Sequence of Opioid receptors; mu & kappa (Homo sapiens) (P41145 whole entry, looked up): as the sequence (P41145 whole entry) above
Structure (SMILES),Ke [1],Ke [2],Ki [5],Ki (Mu-type opioid receptor [6]),Ki [7],Ke [12],Ke [14],also measured
CC(C)[C@@H](CN1CC[C@@](C)(c2cccc(O)c2)[C@@H](C)C1)NC(=O)[C@@H](N)Cc1ccc(O)cc1 (stereo in doubt; form 2) [listing 1 of 2 here],30 nM,16.5 nM,–,–,–,–,–,–
N=C(N)Nc1ccc2[nH]c3c(c2c1)C[C@@]1(O)[C@H]2Cc4ccc(O)c5c4[C@@]1(CCN2CC1CC1)[C@H]3O5 [GUANIDINONALTRINDOLE],–,–,70 nM,36.9 nM,0.18 nM,–,–,Kb [3]: 0.0398 nM; Kb [4]: 15.5 nM; Kb (Mu-type opioid receptor [8]): 3.24 nM; Delta/kappa [9]: 389; Mu/kappa ratio [10]: 206
CC(C)[C@@H](CN1CC[C@](C)(c2cccc(O)c2)[C@H](C)C1)NC(=O)[C@H]1Cc2ccc(O)cc2CN1,16.7 nM,178 nM,144 nM,138 nM,17.5 nM,–,–,–
CC(C)[C@@H](CN1CC[C@@](C)(c2cccc(O)c2)[C@@H](C)C1)NC(=O)[C@@H](N)Cc1ccc(O)cc1 (stereo in doubt; form 1) [listing 1 of 2 here],–,–,> 5050 nM,208 nM,20.4 nM,–,–,–
CC(C)[C@@H](CN1CC[C@@](C)(c2cccc(O)c2)[C@@H](C)C1)NC(=O)[C@H]1Cc2ccc(O)cc2CN1C,0.37 nM,12.7 nM,616 nM,37 nM,0.053 nM,120 nM,0.1 nM,Ki [11]: 1.01 nM; Ki [13]: 118 nM; Ke (Mu-type opioid receptor [15]): 8.92 nM; Ki (Mu-type opioid receptor [16]): 8.86 nM
CC(C)[C@@H](CN1CC[C@@](C)(c2cccc(O)c2)[C@@H](C)C1)NC(=O)[C@H]1Cc2ccc(O)cc2CN1 [JDTIC],0.02 nM,2.16 nM,301 nM,3.73 nM,–,79.3 nM,0.01 nM,Ke (Mu-type opioid receptor [15]): 3.41 nM
CC(C)[C@@H](CN1CC[C@@](C)(c2cccc(O)c2)[C@@H](C)C1)NC(=O)[C@@H]1Cc2ccc(O)cc2CN1,4.2 nM,11 nM,> 4900 nM,596 nM,9.8 nM,–,–,–
CC(C)[C@@H](CN1CC[C@@](C)(c2cccc(O)c2)[C@@H](C)C1)NC(=O)[C@H]1Cc2ccc(O)cc2CN1C(=O)CN(C)C,0.16 nM,29 nM,> 3400 nM,164 nM,15.5 nM,299 nM,1.1 nM,Ki [11]: 16.2 nM; Ki [13]: 175 nM; Ke (Mu-type opioid receptor [15]): 21.2 nM; Ki (Mu-type opioid receptor [16]): 13.2 nM
CC(C)[C@@H](CN1CC[C@@](C)(c2cccc(O)c2)[C@@H](C)C1)NC(=O)[C@H]1Cc2ccccc2CN1,–,–,> 4900 nM,775 nM,2.1 nM,–,2.95 nM,Ki [11]: 2.18 nM; Ki [13]: 1090 nM; Ke (Mu-type opioid receptor [15]): 8.38 nM; Ki (Mu-type opioid receptor [16]): 33.1 nM
CC(=O)N1Cc2cc(O)ccc2C[C@@H]1C(=O)N[C@H](CN1CC[C@@](C)(c2cccc(O)c2)[C@@H](C)C1)C(C)C,19.6 nM,17.4 nM,> 4900 nM,764 nM,146 nM,–,–,Delta/kappa [9]: > 34 and 15
CC(C)[C@@H](CN1CC[C@@](C)(c2cccc(O)c2)[C@@H](C)C1)NC[C@H]1Cc2ccc(O)cc2CN1,0.2 nM,12.8 nM,> 4900 nM,–,0.63 nM,427 nM,0.14 nM,Ki [11]: 1.82 nM; Ki [13]: 83.6 nM; Ki (Mu-type opioid receptor [16]): 3.8 nM; Ke (Mu-type opioid receptor [17]): 14.3 nM
CC(C)[C@@H](CN1CC[C@@](C)(c2cccc(O)c2)[C@@H](C)C1)NC(=O)[C@@H](N)Cc1ccc(O)cc1 (stereo in doubt; form 1) [listing 2 of 2 here],44.6 nM,12 nM,–,–,–,–,–,–
Oc1ccc2c3c1O[C@H]1c4[nH]c5c(c4C[C@@]4(O)[C@@H](C2)N(CC2CC2)CC[C@]314)C[C@@]1(O)[C@H]2Cc3ccc(O)c4c3[C@@]1(CCN2CC1CC1)[C@H]5O4,–,–,–,–,–,4.4 nM,–,–
CC(C)[C@@H](CN1CC[C@@](C)(c2cccc(O)c2)[C@@H](C)C1)NC(=O)[C@@H](N)Cc1ccc(O)cc1 (stereo in doubt; form 2) [listing 2 of 2 here],–,–,> 5050 nM,633 nM,16 nM,–,–,–
